Reference: ChEMBL document CHEMBL3804789, “5-Ene-4-thiazolidinones induce apoptosis in mammalian leukemia cells” (Eur J Med Chem, 2016)

What was measured:
[1] = Antiproliferative activity against human HL60 cells after 72 hrs by MTT assay; format: functional, cell-based; conditions: HL-60, 72 h
Method in brief: (§1)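 MTT viability after 72 h continuous exposure. Cells seeded 24 h beforehand at 2,000/well (adherent) or 10,000/well (suspension), then given 0, 0.01, 0.1, 0.5, 1.0 or 10.0 μM compound diluted from 10 mM DMSO stock into RPMI or DMEM with 10% FBS, 37°C, 5% CO2. IC50 taken as concentration killing 50% of cells versus untreated culture.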

[2] = Antiproliferative activity against human SKOV3 cells after 72 hrs by MTT assay; format: functional, cell-based; conditions: SK-OV-3, 72 h; method in brief: as §1

| Structure (SMILES) | IC50 [1] [µM] | IC50 [2] [µM] |
| --- | --- | --- |
| O=C1/C(=C/N2N=C(c3ccc4ccccc4c3)CC2c2ccccc2O)SC(=S)N1c1cccnc1 (configuration not stated) | 4.06 | 5.59 |
| CCN1C(=O)/C(=C/N2N=C(c3ccccc3)CC2c2ccccc2O)SC1=S (configuration not stated) | > 10 | > 10 |
| CC(=O)Oc1ccc(N2C(=O)/C(=C/N3N=C(c4ccc(Cl)cc4)CC3c3ccc(Cl)cc3)SC2=S)cc1 (configuration not stated) | > 10 | > 10 |
| CCOC(=O)CCN1C(=O)/C(=C/N2N=C(c3ccccc3)CC2c2ccccc2O)SC1=S (configuration not stated) | > 10 | > 10 |
| CC(=O)Oc1cccc(N2C(=O)/C(=C/N3N=C(c4ccccc4)CC3c3ccc(N(C)C)cc3)SC2=S)c1 (configuration not stated) | 0.1 | > 10 |
| O=C1/C(=C/N2N=C(c3ccccc3)CC2c2ccccc2O)SC(=S)N1c1cccnc1 (configuration not stated) | 0.72 | > 10 |
| CC(=O)Oc1ccc(N2C(=O)/C(=C/N3N=C(c4ccccc4)CC3c3ccccc3O)SC2=S)cc1 (configuration not stated) | 9.4 | 0.244 |
| O=C1NC(=S)/C(=C/N2N=C(c3ccc4ccccc4c3)CC2c2ccc(Cl)cc2)S1 (configuration not stated) | 0.156 | > 10 |
| CC(=O)Oc1cccc(N2C(=O)/C(=C/N3N=C(c4ccc5ccccc5c4)CC3c3ccc(Cl)cc3)SC2=S)c1 (configuration not stated) | 1.02 | 2.39 |
| O=C1/C(=C/N2N=C(c3ccccc3)CC2c2ccccc2O)SC(=S)N1c1cccc(C(F)(F)F)c1 (configuration not stated) | > 10 | > 10 |
| O=C1NC(=S)S/C1=C\N1N=C(c2ccc(Cl)cc2)CC1c1ccc(Cl)cc1 (configuration not stated) | > 10 | 9.14 |
